Source: article PMC9449982 (Molecular Pharmaceutics, 2022)
Converted amounts (≈) assume the structure as drawn. “And” between values parts separate entries of the source, which are not always exact repeats. Equal values may be shown once. Read-outs that look alike come from different tables or passages of the source. One block for each compound: values may come before it.

Key:
[1] = Amorphous solubility determination, ultracentrifugation; assay type: physicochemical; conditions: phosphate buffer with HPMCAS, pH 6.5, aqueous buffer, kinetic from dmso stock
In short: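 Test compound DMSO stock added to 50 mM pH 6.5 sodium phosphate buffer with 100 μg/mL predissolved HPMCAS, keeping organic solvent below 2% (v/v). Mixture stirred 15 min to form amorphous aggregates, then spun at 35,000 rpm for 30 min. Supernatant diluted 1:1 in mobile phase and quantified by isocratic C18 HPLC at 210 nm. At least triplicate.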

[2] = Flux measurements, Franz diffusion cells; assay type: in vitro ADME
[3] = Particle size determination by dynamic light scattering; assay type: physicochemical
[4] = cited from earlier work
[5] = cited from earlier work; for glass transition temperature (Tg) / Tg, dry: dry
[6] = Wet glass transition temperature; assay type: physicochemical; conditions: amorphous drug equilibrated at 97% relative humidity 48 h; DSC onset
In short: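 Amorphous test compound powder was freshly prepared and vacuum-dried overnight at room temperature. Then 5–10 mg in open hermetic pans was held at 97% relative humidity (saturated potassium sulfate) for 48 h. Pans sealed; DSC run 0 to 90 °C at 10 °C/min. Onset glass transition taken as wet Tg. Triplicate.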

solubility at 15 min [1]: 37.7 ± 3.2 µg/mL (≈ 53.5 µM)
transmembrane flux ([2]; donor ∼20 μg/mL, 150 rpm, no BSA, 37 °C): 0.023 ± 0.003 μg/(min·cm^2)
transmembrane flux ([2]; donor ∼20 μg/mL, 300 rpm, no BSA, 37 °C): 0.030 ± 0.003 μg/(min·cm^2)
transmembrane flux ([2]; donor ∼20 μg/mL, 500 rpm, no BSA, 37 °C): 0.041 ± 0.005 μg/(min·cm^2)
transmembrane flux ([2]; donor ∼40 μg/mL (amorphous solubility), 300 rpm, no BSA, 37 °C): 0.048 ± 0.012 μg/(min·cm^2)
transmembrane flux ([2]; donor ∼40 μg/mL, 500 rpm, no BSA, 37 °C): 0.070 ± 0.008 μg/(min·cm^2)
transmembrane flux ([2]; donor ∼40 μg/mL, 1000 rpm, no BSA, 37 °C): 0.072 ± 0.019 μg/(min·cm^2)
donor concentration at which a flux plateau was observed ([2]; stirring rates equal to or higher than 300 rpm, no BSA): about 150 μg/mL
Z-average ([3]; particles from stock 5 mg/mL, 1000 rpm, 37 °C): 193 ± 4 nm
diffusion coefficient Dp ([3]; particles from stock 5 mg/mL, 1000 rpm, 37 °C (193 nm), listed as ATZ): 3.43 ± 0.07 ×10^–8 cm^2/s
Z-average ([3]; particles from stock 20 mg/mL, 1000 rpm, 37 °C): 460 ± 23 nm
diffusion coefficient Dp ([3]; particles from stock 20 mg/mL, 1000 rpm, 37 °C (460 nm), listed as ATZ): 1.44 ± 0.07 ×10^–8 cm^2/s
SMILES: COC(=O)N[C@H](C(=O)N[C@@H](Cc1ccccc1)[C@@H](O)CN(Cc1ccc(-c2ccccn2)cc1)NC(=O)[C@@H](NC(=O)OC)C(C)(C)C)C(C)(C)C [atazanavir]
pKa ([4]; basic): 4.52,[45] basic
glass transition temperature (Tg) [5]: 104 °C
Tg, wet ([5]; water saturated amorphous precipitates): 51 °C

solubility at 15 min [1]: 7.7 ± 0.3 µg/mL (≈ 22.3 µM)
bulk concentration at which a flux plateau was observed ([2]; 150 rpm, 37 °C, 3% BSA): around 150 μg/mL
SMILES: Clc1ccccc1C(c1ccccc1)(c1ccccc1)n1ccnc1 [clotrimazole]
pKa ([4]; basic): 5.89,[45] basic
Tg, dry [5]: 28,[45] NA ^a °C
glass transition temperature (Tg) [5]: 28 °C

solubility at 15 min [1]: 19.3 ± 2 µg/mL (≈ 30.7 µM)
Z-average ([3]; particles from stock 5 mg/mL, 1000 rpm, 25 °C): 254 ± 3 nm
diffusion coefficient Dp ([3]; particles from stock 5 mg/mL, 1000 rpm, 25 °C (254 nm), listed as LPV): 1.94 ± 0.00 ×10^–8 cm^2/s
Z-average ([3]; particles from stock 12 mg/mL, 300 rpm, 25 °C): 454 ± 10 nm
diffusion coefficient Dp ([3]; particles from stock 12 mg/mL, 300 rpm, 25 °C (454 nm), listed as LPV): 1.09 ± 0.00 ×10^–8 cm^2/s
Z-average ([3]; particles from stock 20 mg/mL, 300 rpm, 25 °C): 839 ± 15 nm
diffusion coefficient Dp ([3]; particles from stock 20 mg/mL, 300 rpm, 25 °C (839 nm), listed as LPV): 0.59 ± 0.01 ×10^–8 cm^2/s
Tg, wet [6]: 42 °C and 42.2 ± 1.8 °C
SMILES: Cc1cccc(C)c1OCC(=O)N[C@@H](Cc1ccccc1)[C@@H](O)C[C@H](Cc1ccccc1)NC(=O)[C@H](C(C)C)N1CCCNC1=O [lopinavir]
pKa ([4]; no reference printed): not dissociated at physiological pHs
pKa ([4]; no reference printed, listed as Lopinavir): not expected to dissociate within physiological pH ranges
Tg, dry [5]: 69 °C
glass transition temperature (Tg) [5]: 69 °C
